Data reported in ChEMBL document CHEMBL1140881, “Discovery of 13-oxa prostaglandin analogs as antiglaucoma agents: synthesis and biological activity” (Bioorg Med Chem, 2009).
One block for each compound: values may come before it. Active and inactive are the calls of the source. No cut-off for these calls is given here.

Experiments:
[1] = species on record: Oryctolagus cuniculus; test: Effect on ocular irritation in New Zealand albino rabbit assessed as incidence of conjunctival hyperemia at 1 ug after 1 to 5 hrs; assay type: functional, Conjunctiva
Method in brief: (§1)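 Topical single 30 µL drop into both eyes of each of five rabbits, doses 0.03–100 µg. Vehicle was trimethamine/boric acid buffer with 4.6% mannitol, HCO-40, 0.01% EDTA and 0.01% benzalkonium chloride, pH 7.4. Eyes were scored at 1, 2, 3 and 5 h. The percent of eyes scoring +2 or greater, pooled across all time points, is reported as study % incidence. Qualitative, with no statistics.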

[2] = species on record: Oryctolagus cuniculus; test: Effect on ocular irritation in New Zealand albino rabbit assessed as incidence of conjunctival swelling at 1 ug after 1 to 5 hrs; assay type: functional, Conjunctiva; method in brief: as §1
[3] = molecular target: Prostaglandin F2-alpha receptor (Mus musculus) (UniProt P43117); test: Agonist activity at FP receptor in Swiss mouse 3T3 cells assessed as [3H]-IP accumulation by scintillation counting relative to control; assay type: functional, cell-based
Method in brief: (§2)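 Swiss 3T3 mouse fibroblasts carry an endogenous FP receptor. They were rinsed in DMEM/F-12 with 10 mM LiCl, then exposed to agonist or vehicle in that medium for 60 min at 37 °C. The reaction was stopped with ice-cold 0.1 M formic acid. Total [3H]-IPs were eluted with ammonium formate in formic acid and counted by scintillation. EC50 and Emax came from nonlinear fits of concentration-response curves pooled from several experiments.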

[4] = species on record: Oryctolagus cuniculus; test: Effect on ocular irritation in New Zealand albino rabbit assessed as incidence of ocular discharge 1.8 ug after 1 to 5 hrs; assay type: functional, Eye; method in brief: as §1
[5] = species on record: Oryctolagus cuniculus; test: Effect on ocular irritation in New Zealand albino rabbit assessed as incidence of conjunctival hyperemia at 1.8 ug after 1 to 5 hrs; assay type: functional, Conjunctiva; method in brief: as §1
[6] = molecular target: Prostaglandin F2-alpha receptor (Bos taurus, UniProt P37289); test: Displacement of [3H]PGF2 alpha from FP receptor in bovine corpus luteum membrane; assay type: cell membranes
Method in brief: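 Nonspecific binding was set with 10 µM unlabeled PGF2α or cloprostenol. Bound and free ligand were separated by vacuum filtration on PEI-soaked GF/B filters and counted. Ki came from nonlinear fitting across several experiments.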

[7] = species on record: Oryctolagus cuniculus; test: Effect on ocular irritation in New Zealand albino rabbit assessed as incidence of conjunctival swelling 1.8 ug after 1 to 5 hrs; assay type: functional, Conjunctiva; method in brief: as §1
[8] = molecular target: Prostaglandin F2-alpha receptor (Mus musculus, UniProt P43117); test: Agonist activity at FP receptor in Swiss mouse 3T3 cells assessed as [3H]-IP accumulation by scintillation counting; assay type: functional, cell-based; method in brief: as §2
[9] = species on record: Felis catus; test: Toxicity in normotensive cat assessed as ocular irritation; assay type: organism-based, Eye; conditions: in vivo
[10] = species on record: Oryctolagus cuniculus; test: Effect on ocular irritation in New Zealand albino rabbit assessed as incidence of conjunctival swelling at 0.03 ug after 1 to 5 hrs; assay type: functional, Conjunctiva; method in brief: as §1
[11] = species on record: Macaca fascicularis; test: Inhibition of intraocular pressure in hypertensive monkey at 1 ug, bid; conditions: Eye
[12] = species on record: Oryctolagus cuniculus; test: Effect on ocular irritation in New Zealand albino rabbit assessed as incidence of conjunctival hyperemia at 0.1 ug after 1 to 5 hrs; assay type: functional, Conjunctiva; method in brief: as §1
[13] = species on record: Oryctolagus cuniculus; test: Effect on ocular irritation in New Zealand albino rabbit assessed as incidence of conjunctival swelling at 0.3 ug after 1 to 5 hrs; assay type: functional, Conjunctiva; method in brief: as §1
[14] = species on record: Felis catus; test: Acute […] response in normotensive cat assessed as AUC (1 to 5 hrs) at 1 ug; assay type: functional
Method in brief: (§3)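 Conscious cats held in cat bags under uniform room lighting. Horizontal pupil diameter read with a hand-held micrometer, then again at 0.5, 1, 1.5, 2, 2.5, 3, 4 and 5 h after topical dosing. The AUC of pupil diameter change versus time over 1–5 h was computed from group averages. Ranking is qualitative, with no statistics.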

[15] = species on record: Oryctolagus cuniculus; test: Effect on ocular irritation in New Zealand albino rabbit assessed as incidence of ocular discharge at 3 ug after 1 to 5 hrs; assay type: functional, Eye; method in brief: as §1
[16] = species on record: Oryctolagus cuniculus; test: Effect on ocular irritation in New Zealand albino rabbit assessed as incidence of conjunctival hyperemia at 3 ug after 1 to 5 hrs; assay type: functional, Conjunctiva; method in brief: as §1
[17] = species on record: Oryctolagus cuniculus; test: Effect on ocular irritation in New Zealand albino rabbit assessed as incidence of ocular discharge at 10 ug after 1 to 5 hrs; assay type: functional, Eye; method in brief: as §1
[18] = species on record: Macaca fascicularis; test: Inhibition of intraocular pressure in hypertensive monkey at 3 ug, bid after 5th dose; design: scale not given: the % may be the effect or the level left
[19] = species on record: Oryctolagus cuniculus; test: Effect on ocular irritation in New Zealand albino rabbit assessed as incidence of conjunctival hyperemia at 30 ug after 1 to 5 hrs; assay type: functional, Conjunctiva; method in brief: as §1
[20] = species on record: Oryctolagus cuniculus; test: Effect on ocular irritation in New Zealand albino rabbit assessed as incidence of conjunctival hyperemia at 0.03 ug after 1 to 5 hrs; assay type: functional, Conjunctiva; method in brief: as §1
[21] = species on record: Felis catus; test: Toxicity in normotensive cat assessed as discomfort; assay type: organism-based; conditions: in vivo
[22] = species on record: Oryctolagus cuniculus; test: Effect on ocular irritation in New Zealand albino rabbit assessed as incidence of ocular discharge at 30 ug after 1 to 5 hrs; assay type: functional, Eye; method in brief: as §1
[23] = species on record: Oryctolagus cuniculus; test: Effect on ocular irritation in New Zealand albino rabbit assessed as incidence of conjunctival swelling at 0.1 ug after 1 to 5 hrs; assay type: functional, Conjunctiva; method in brief: as §1
[24] = species on record: Felis catus; test: Acute […] response in normotensive cat assessed as AUC (1 to 5 hrs) at 0.1 ug; assay type: functional; method in brief: as §3
[25] = species on record: Oryctolagus cuniculus; test: Effect on ocular irritation in New Zealand albino rabbit assessed as incidence of conjunctival swelling at 10 ug after 1 to 5 hrs; assay type: functional, Conjunctiva; method in brief: as §1
[26] = species on record: Oryctolagus cuniculus; test: Effect on ocular irritation in New Zealand albino rabbit assessed as incidence of conjunctival swelling at 3 ug after 1 to 5 hrs; assay type: functional, Conjunctiva; method in brief: as §1
[27] = species on record: Oryctolagus cuniculus; test: Effect on ocular irritation in New Zealand albino rabbit assessed as incidence of ocular discharge at 1 ug after 1 to 5 hrs; assay type: functional, organism-based, Eye; method in brief: as §1
[28] = species on record: Oryctolagus cuniculus; test: Effect on ocular irritation in New Zealand albino rabbit assessed as incidence of ocular discharge at 0.03 ug after 1 to 5 hrs; assay type: functional, Eye; method in brief: as §1
[29] = species on record: Oryctolagus cuniculus; test: Effect on ocular irritation in New Zealand albino rabbit assessed as incidence of conjunctival hyperemia at 0.3 ug after 1 to 5 hrs; assay type: functional, Conjunctiva; method in brief: as §1
[30] = species on record: Macaca fascicularis; test: Induction of miosis in monkey; conditions: cynomolgus monkey, in vivo
[31] = species on record: Felis catus; test: Acute […] response in normotensive cat assessed as AUC (1 to 5 hrs) at 0.3 ug; assay type: functional; method in brief: as §3
[32] = species on record: Oryctolagus cuniculus; test: Effect on ocular irritation in New Zealand albino rabbit assessed as incidence of conjunctival hyperemia at 10 ug after 1 to 5 hrs; assay type: functional, Conjunctiva; method in brief: as §1
[33] = species on record: Macaca fascicularis; test: Toxicity in monkey assessed as drug tolerance; conditions: cynomolgus monkey, in vivo
[34] = species on record: Macaca fascicularis; test: Inhibition of intraocular pressure in hypertensive monkey at 3 ug, bid after 4th dose measured after 16 hrs; design: scale not given: the % may be the effect or the level left
[35] = species on record: Macaca fascicularis; test: Inhibition of intraocular pressure in hypertensive monkey at 3 ug after first instillation; design: scale not given: the % may be the effect or the level left
[36] = species on record: Oryctolagus cuniculus; test: Effect on ocular irritation in New Zealand albino rabbit assessed as incidence of ocular discharge at 0.1 ug after 1 to 5 hrs; assay type: functional, Eye; method in brief: as §1
[37] = species on record: Oryctolagus cuniculus; test: Effect on ocular irritation in New Zealand albino rabbit assessed as incidence of conjunctival swelling at 30 ug after 1 to 5 hrs; assay type: functional, Conjunctiva; method in brief: as §1
[38] = species on record: Oryctolagus cuniculus; test: Effect on ocular irritation in New Zealand albino rabbit assessed as incidence of ocular discharge at 0.3 ug after 1 to 5 hrs; assay type: functional, Eye; method in brief: as §1

Sequence of Prostaglandin F2-alpha receptor (Mus musculus) (P43117 whole entry): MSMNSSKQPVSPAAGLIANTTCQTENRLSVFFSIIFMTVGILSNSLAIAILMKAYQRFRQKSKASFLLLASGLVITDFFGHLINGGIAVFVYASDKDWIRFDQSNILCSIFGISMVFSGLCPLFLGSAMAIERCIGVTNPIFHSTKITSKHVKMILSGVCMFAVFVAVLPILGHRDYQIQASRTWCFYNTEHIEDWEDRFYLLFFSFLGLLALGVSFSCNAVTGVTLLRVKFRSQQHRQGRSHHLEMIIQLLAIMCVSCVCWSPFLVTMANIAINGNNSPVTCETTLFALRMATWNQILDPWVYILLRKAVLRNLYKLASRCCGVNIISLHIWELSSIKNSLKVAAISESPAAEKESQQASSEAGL
Sequence of Prostaglandin F2-alpha receptor (Mus musculus, UniProt P43117) (P43117 whole entry): as above
Sequence of Prostaglandin F2-alpha receptor (Bos taurus, UniProt P37289) (P37289 whole entry): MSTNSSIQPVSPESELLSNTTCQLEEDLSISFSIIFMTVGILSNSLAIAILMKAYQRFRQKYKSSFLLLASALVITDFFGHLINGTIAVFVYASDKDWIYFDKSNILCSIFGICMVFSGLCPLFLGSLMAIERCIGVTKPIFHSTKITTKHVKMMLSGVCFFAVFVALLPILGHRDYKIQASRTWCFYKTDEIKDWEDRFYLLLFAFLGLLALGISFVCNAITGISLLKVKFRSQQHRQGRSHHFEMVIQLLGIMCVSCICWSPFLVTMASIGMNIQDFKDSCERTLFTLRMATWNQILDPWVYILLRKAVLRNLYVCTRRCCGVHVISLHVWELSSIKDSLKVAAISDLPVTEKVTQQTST

Compound: CCCCC[C@H](O)/C=C/[C@@H]1[C@@H](C/C=C\CCCC(=O)O)[C@@H](O)C[C@H]1O [DINOPROST]
Activity [1]: 100% | Activity [2]: 40%

Activity [3]: 85% | Ki [6]: 98 nM | EC50 [8]: 31.7 nM
Compound: O=C(O)CCC/C=C\C[C@@H]1[C@@H](CC[C@@H](O)CCc2ccccc2)[C@H](O)C[C@@H]1O [LATANOPROST ACID]
Activity [4]: 20% | Activity [5]: 45% | Activity [7]: 40%

Activity [3]: 78% | Ki [6]: 72 nM | EC50 [8]: 1.9 nM
Compound: O=C(O)CCC/C=C\C[C@@H]1[C@@H](OC[C@@H](O)CCc2cccc(C(F)(F)F)c2)[C@H](O)C[C@@H]1O

Activity [3]: 86% | Ki [6]: 140 nM | EC50 [8]: 62.2 nM
Compound: O=C(O)CCC/C=C\C[C@@H]1[C@@H](OC[C@H](O)COc2cccc(Cl)c2)[C@H](O)C[C@@H]1O

Activity [3]: 82% | Ki [6]: 130 nM | EC50 [8]: 5.7 nM
Compound: O=C(O)CCC/C=C\C[C@@H]1[C@@H](OC[C@H](O)CCc2cccc(C(F)(F)F)c2)[C@H](O)C[C@@H]1O

Activity [3]: 62% | Ki [6]: 680 nM | EC50 [8]: 52.4 nM
Compound: O=C(O)CCC/C=C\C[C@@H]1[C@@H](OC[C@@H](O)COc2cccc(Cl)c2)[C@H](O)C[C@@H]1O

Activity [3]: 67% | Ki [6]: 87 nM | EC50 [8]: 68.6 nM
Compound: O=C(O)CCC/C=C\C[C@@H]1[C@@H](OC[C@H](O)COc2ccccc2)[C@H](O)C[C@@H]1O

Activity [3]: 67% | Ki [6]: 120 nM | EC50 [8]: 294 nM
Compound: O=C(O)CCC/C=C\C[C@@H]1[C@@H](OC[C@@H](O)COc2ccccc2)[C@H](O)C[C@@H]1O

Activity [30]: Not Active
Compound: CC(C)OC(=O)CCC/C=C\C[C@@H]1[C@@H](OC[C@@H](O)CCc2cccc(C(F)(F)F)c2)[C@H](O)C[C@@H]1O
Activity [9]: Non-toxic | Activity [10]: 23% | Activity [11]: inactive | Activity [12]: 13% | Activity [13]: 25% | Activity [14]: 10.2 | Activity [15]: 0% | Activity [16]: 25% | Activity [17]: 15% | Activity [18]: 30% | Activity [19]: 73% | Activity [20]: 13% | Activity [21]: Non-toxic | Activity [22]: 0% | Activity [23]: 38% | Activity [24]: 3.12 | Activity [25]: 35% | Activity [26]: 8% | Activity [27]: 5% | Activity [28]: 5% | Activity [1]: 13% | Activity [29]: 8% | Activity [31]: 6.57 | Activity [32]: 23% | Activity [33]: Not Active | Activity [34]: 21% | Activity [35]: 22% | Activity [36]: 3% | Activity [37]: 45% | Activity [38]: 3% | Activity [2]: 30%
